This is an account of results in ChEMBL document CHEMBL1130279 (J Med Chem, 1997).

Structures are written as SMILES.

One may read the Ki as a measure of affinity in units of concentration, obtained from inhibition or displacement. Usually IC50 stands for the concentration that gives 50% inhibition.

Assay [1] addresses T1, Sodium-dependent dopamine transporter (Rattus norvegicus, UniProt P23977). The assay is described as follows: Displacement of [3H]WIN-35428 from dopamine transporter in rat caudate putamen tissue. Format: tissue-based. The gist of the method: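 Compounds were tested as oxalate salts unless noted; some were hydrochloride or fumarate. Values are mean ± SEM of three experiments, each run in triplicate.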
(In general: Loss of bound radioactivity is the signal in a displacement assay; it reports binding, not function.)

Assay [2] is filed under the species Rattus norvegicus. In words: Compound was evaluated for its ability to inhibit uptake of [3H]-dopamine into rat caudate putamen tissue. Format: functional.
The target in assay [3] is T1, Sodium-dependent dopamine transporter. In words: Compound was evaluated for its ability to displace [3H]WIN-35428 from dopamine transporter in rat caudate putamen tissue. It counts as tissue-based.
Where [4] appears, read: Rattus norvegicus, Caudate-putamen.

T1 sequence (P23977 whole entry): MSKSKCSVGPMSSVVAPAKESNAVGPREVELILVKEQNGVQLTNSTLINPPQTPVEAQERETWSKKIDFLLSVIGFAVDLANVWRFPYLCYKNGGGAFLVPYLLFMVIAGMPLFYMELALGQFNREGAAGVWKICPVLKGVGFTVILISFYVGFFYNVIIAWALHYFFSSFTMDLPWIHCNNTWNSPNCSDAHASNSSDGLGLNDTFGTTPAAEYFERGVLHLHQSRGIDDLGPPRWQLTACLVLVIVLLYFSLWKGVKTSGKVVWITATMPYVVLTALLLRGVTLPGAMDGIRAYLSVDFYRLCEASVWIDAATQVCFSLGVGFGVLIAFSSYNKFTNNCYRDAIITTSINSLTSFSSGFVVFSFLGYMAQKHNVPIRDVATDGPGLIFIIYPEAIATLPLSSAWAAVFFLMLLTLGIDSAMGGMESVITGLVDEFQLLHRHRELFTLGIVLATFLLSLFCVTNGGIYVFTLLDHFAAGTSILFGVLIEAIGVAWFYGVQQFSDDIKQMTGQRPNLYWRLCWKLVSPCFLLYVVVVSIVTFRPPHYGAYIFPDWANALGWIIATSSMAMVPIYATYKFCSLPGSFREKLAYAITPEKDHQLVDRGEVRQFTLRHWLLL

Compound `COC(=O)C[C@@H]1C2C[C@H](C)C(C[C@@H]1Cc1ccccc1)N2C` (stereo partly specified) came in with a Ki in assay [1] of 211 nM.

In turn, `COC(=O)CC1C(Cc2ccccc2)CC2CCC1N2C` (stereo unspecified) displayed a Ki in assay [1] of 33 nM. In assay [2], this compound had a half-maximal inhibitory concentration (IC50) of 161 nM.

Consider `COC(=O)[C@@H]1C2CC[C@H](C[C@@H]1c1ccccc1)N2C`, for which the IC50 was found to be 314 nM in assay [3] and 373 nM in assay [2] (setting [4]).

For the compound `COC(=O)C[C@H]1C2C[C@@H](Cc3ccccc3)C(C[C@@H]1Cc1ccccc1)N2C` (stereo partly specified), in assay [1], the inhibitory constant (Ki) was 7590 nM.

Consider `COC(=O)C[C@@H]1C2C[C@@H](Cc3ccccc3)C(C[C@@H]1Cc1ccccc1)N2C` (stereo partly specified), for which, in assay [1], the affinity, expressed as Ki, was 3080 nM.

Compound `COC(=O)C[C@@H]1C2CCC(C[C@@H]1Cc1ccccc1)N2C` (stereo partly specified) returned an IC50 in assay [2] (setting [4]) of 94 nM.

Consider `COC(=O)CC1=C(Cc2ccccc2)CC2C(Cc3ccccc3)CC1N2C` (stereo unspecified), for which the inhibitory constant (Ki) in assay [1] stood at 4830 nM.

With `COC(=O)CC1C(Cc2ccccc2)CC2C(Cc3ccccc3)CC1N2C` (stereo unspecified), the Ki in assay [1] stood at 3080 nM.

Turning to `COC(=O)CC1C(Cc2ccccc2)CC2CCC1N2C` (single isomer, unassigned; (+)), the affinity in assay [1] corresponds to a Ki of 60 nM. In assay [2], this compound showed an IC50 of 208 nM.

`CC[C@@H]1CC2[C@@H](CC(=O)OC)[C@@H](Cc3ccccc3)CC1N2C` (stereo in doubt; 19c) came in with an inhibitory constant (Ki) in assay [1] of 307 nM.

The compound `CCCC[C@@H]1CC2[C@@H](CC(=O)OC)[C@@H](Cc3ccccc3)CC1N2C` (stereo in doubt; 19e) returned a Ki in assay [1] of 8580 nM. Compared with the last compound, the Ki is about 28-fold higher.

Regarding `COC(=O)CC1C(Cc2ccccc2)CC2CCC1N2C` (stereo in doubt; 20a), the half-maximal inhibitory concentration (IC50) in assay [2] was 457 nM.

`CC[C@@H]1CC2[C@@H](CC(=O)OC)[C@@H](Cc3ccccc3)CC1N2C` (stereo in doubt; 20c) showed an inhibition constant (Ki) in assay [1] of 1150 nM.

Turning to `CCC[C@H]1CC2[C@@H](CC(=O)OC)[C@@H](Cc3ccccc3)CC1N2C` (stereo in doubt; 20d), the Ki in assay [1] came out at 7240 nM. Against the preceding compound, the Ki is about 6.3-fold higher.

`CCCC[C@@H]1CC2[C@@H](CC(=O)OC)[C@@H](Cc3ccccc3)CC1N2C` (stereo in doubt; 20e) registered a Ki in assay [1] of 19700 nM.

`COC(=O)C[C@H]1C2C[C@@H](C)C(C[C@@H]1Cc1ccccc1)N2C` (stereo in doubt; 21b) came in with an inhibitory constant (Ki) in assay [1] of 57 nM. The compound also had an IC50 in assay [2] of 107 nM.

For the compound `CCC1CC2C(CC(=O)OC)C(Cc3ccccc3)CC1N2C` (stereo in doubt; 21c), the inhibition constant (Ki) in assay [1] was determined as 3110 nM.

`CCCC1CC2C(CC(=O)OC)C(Cc3ccccc3)CC1N2C` (stereo in doubt; 21d) displayed a Ki in assay [1] of 5850 nM.

In assay [1], `COC(=O)C[C@H]1C2C[C@@H](C)C(C[C@@H]1Cc1ccccc1)N2C` (stereo in doubt; 22b) gave an inhibition constant (Ki) of 294 nM. Moreover, in assay [2], half-maximal inhibition (IC50) was put at 532 nM.

`CCC1CC2C(CC(=O)OC)C(Cc3ccccc3)CC1N2C` (stereo in doubt; 22c): affinity in assay [1] was put at a Ki of 6210 nM.

The compound `CCCC1CC2C(CC(=O)OC)C(Cc3ccccc3)CC1N2C` (stereo in doubt; 22d) yielded an inhibition constant (Ki) in assay [1] of 57300 nM. Against the preceding compound, the Ki is about 9.2-fold higher.
